Assay results reported in ChEMBL document CHEMBL1671834, “Novel 3-aryl indoles as progesterone receptor antagonists for uterine fibroids” (ACS Med Chem Lett, 2011).
pIC50, pKi: −log10 of the molar value. Calls of active or inactive are those of the source. The calls are words filed in the database; no cut-off is given here.

What was measured:
Progesterone receptor [1] = biological target: T1, Progesterone receptor (Homo sapiens, UniProt P06401); experiment: Displacement of [3H]methyltrienolone from human progesterone receptor expressed in HEK293 cells; format: cell-based
T1 sequence (P06401 whole entry): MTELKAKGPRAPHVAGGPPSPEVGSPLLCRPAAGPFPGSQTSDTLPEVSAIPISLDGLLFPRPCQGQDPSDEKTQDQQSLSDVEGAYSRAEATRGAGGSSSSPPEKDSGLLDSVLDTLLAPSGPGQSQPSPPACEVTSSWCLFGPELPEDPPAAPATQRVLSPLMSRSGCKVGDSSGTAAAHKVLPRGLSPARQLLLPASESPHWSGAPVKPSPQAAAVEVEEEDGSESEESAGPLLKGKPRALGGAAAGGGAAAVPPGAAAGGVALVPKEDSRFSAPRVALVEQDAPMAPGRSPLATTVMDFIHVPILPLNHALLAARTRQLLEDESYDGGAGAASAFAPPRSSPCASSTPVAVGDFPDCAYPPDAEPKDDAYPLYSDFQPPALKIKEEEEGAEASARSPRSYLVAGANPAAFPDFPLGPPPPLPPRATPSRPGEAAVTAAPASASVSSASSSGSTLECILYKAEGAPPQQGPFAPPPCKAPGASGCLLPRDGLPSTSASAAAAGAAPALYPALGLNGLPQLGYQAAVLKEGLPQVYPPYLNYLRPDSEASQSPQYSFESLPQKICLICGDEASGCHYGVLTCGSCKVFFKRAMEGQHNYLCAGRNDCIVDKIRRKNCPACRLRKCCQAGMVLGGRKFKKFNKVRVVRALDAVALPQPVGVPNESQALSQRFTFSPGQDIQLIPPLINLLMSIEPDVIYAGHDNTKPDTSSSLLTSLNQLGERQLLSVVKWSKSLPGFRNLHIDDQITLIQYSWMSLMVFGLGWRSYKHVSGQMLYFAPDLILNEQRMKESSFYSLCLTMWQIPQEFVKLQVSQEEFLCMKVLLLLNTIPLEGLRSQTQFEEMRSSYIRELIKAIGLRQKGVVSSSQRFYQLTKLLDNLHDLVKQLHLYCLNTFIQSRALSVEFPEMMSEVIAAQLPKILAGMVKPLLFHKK
Outline: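 Competitive binding to recombinant full-length human receptors against tritium-labelled standards. Values are geometric means of at least duplicate determinations.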

Androgen receptor = biological target: T2, Androgen receptor (Homo sapiens, UniProt P10275); experiment: Displacement of [3H]methyltrienolone from human androgen receptor expressed in HEK293 cells; format: cell-based
T2 sequence (P10275 whole entry): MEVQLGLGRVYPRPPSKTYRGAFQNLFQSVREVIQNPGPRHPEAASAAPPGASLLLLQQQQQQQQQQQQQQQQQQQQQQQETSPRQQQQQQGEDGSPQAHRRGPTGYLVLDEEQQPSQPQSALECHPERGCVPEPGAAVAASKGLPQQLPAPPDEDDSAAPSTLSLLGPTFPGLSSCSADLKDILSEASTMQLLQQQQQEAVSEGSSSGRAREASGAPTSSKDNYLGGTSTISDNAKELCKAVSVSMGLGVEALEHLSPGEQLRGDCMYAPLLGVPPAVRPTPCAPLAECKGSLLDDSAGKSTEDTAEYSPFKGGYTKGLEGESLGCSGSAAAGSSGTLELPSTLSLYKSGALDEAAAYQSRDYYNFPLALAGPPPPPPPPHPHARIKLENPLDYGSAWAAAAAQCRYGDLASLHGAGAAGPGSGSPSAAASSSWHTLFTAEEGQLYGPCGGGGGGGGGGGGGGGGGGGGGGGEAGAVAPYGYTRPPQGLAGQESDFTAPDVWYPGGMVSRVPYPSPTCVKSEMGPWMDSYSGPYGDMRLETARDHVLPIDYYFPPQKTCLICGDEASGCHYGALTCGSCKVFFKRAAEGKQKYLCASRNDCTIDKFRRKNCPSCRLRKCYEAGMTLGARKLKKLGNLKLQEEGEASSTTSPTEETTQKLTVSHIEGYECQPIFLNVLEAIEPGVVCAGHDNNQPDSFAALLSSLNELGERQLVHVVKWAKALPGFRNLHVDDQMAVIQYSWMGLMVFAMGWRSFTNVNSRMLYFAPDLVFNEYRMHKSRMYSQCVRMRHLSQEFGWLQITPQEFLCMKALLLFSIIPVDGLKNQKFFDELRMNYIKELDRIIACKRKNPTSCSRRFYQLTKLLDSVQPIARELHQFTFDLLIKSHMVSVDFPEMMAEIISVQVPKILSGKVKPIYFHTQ

Progesterone receptor [2] = biological target: T1, Progesterone receptor; experiment: Antagonist activity at human progesterone receptor expressed in HEK293 cells assessed as inhibition of […]-induced transcriptional activity by GRE-driven luciferase reporter gene assay; format: functional, cell-based
Outline: (§1)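 Transcription assay in HEK293 cells cotransfected with full-length human receptor. Values are geometric means of at least duplicate determinations.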

[3] = biological target: T3, Progesterone receptor (Homo sapiens) (UniProt P06401); experiment: Antagonist activity at human progesterone receptor expressed in HEK293 cells assessed as inhibition of […]-induced transcriptional activity by GRE-driven luciferase reporter gene assay relative to untreated control; format: functional, cell-based; set-up: concentration or dose not given beside the values; settings: concentration not given here; outline: as §1
T3 sequence (whole entry): T1 sequence (P06401 whole entry)

[4] = biological target: T4, Mineralocorticoid receptor (Homo sapiens) (UniProt P08235); experiment: Antagonist activity at human mineralocorticoid receptor expressed in HEK293 cells assessed as inhibition of […]-induced transcriptional activity by GRE-driven luciferase reporter gene assay relative to untreated control; format: functional, cell-based; set-up: concentration or dose not given beside the values; settings: concentration not given here; outline: as §1
T4 sequence (whole entry): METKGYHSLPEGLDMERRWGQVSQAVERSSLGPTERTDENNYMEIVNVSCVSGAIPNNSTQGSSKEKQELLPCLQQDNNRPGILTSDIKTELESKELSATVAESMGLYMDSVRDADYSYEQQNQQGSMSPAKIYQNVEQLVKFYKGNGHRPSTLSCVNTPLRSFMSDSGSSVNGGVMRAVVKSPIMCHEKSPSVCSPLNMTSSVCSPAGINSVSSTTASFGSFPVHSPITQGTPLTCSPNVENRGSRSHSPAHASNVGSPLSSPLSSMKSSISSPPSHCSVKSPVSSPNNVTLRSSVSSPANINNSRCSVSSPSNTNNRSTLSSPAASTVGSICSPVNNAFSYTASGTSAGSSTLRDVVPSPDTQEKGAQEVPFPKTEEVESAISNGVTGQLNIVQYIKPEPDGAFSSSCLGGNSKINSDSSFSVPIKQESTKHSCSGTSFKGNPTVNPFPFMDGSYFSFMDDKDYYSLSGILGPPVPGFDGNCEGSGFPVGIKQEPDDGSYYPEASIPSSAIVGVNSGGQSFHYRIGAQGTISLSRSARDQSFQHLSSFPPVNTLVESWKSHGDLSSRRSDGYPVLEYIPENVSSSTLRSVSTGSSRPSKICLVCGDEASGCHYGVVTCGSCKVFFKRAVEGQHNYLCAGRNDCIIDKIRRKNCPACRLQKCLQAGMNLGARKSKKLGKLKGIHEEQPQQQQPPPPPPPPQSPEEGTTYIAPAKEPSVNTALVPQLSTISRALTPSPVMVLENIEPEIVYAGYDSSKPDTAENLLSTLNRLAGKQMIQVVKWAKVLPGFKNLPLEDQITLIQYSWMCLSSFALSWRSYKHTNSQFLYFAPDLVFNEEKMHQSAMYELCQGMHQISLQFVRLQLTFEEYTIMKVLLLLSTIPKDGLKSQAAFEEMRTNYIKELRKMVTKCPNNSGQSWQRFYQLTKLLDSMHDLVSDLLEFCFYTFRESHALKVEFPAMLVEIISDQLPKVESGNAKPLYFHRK

Rattus norvegicus = experiment: Antagonist activity at progesterone receptor in orally dosed ovariectomized Sprague-Dawley rat assessed as reversal of R5020-induced down-regulation of estradiol-induced increase in complement 3 mRNA expression by C3 rat uterine assay; format: functional; settings: po
Outline: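 Ovariectomized rats dosed orally (mg/kg dose response). Estrogen (E2, 0.05 mg/kg) induces complement C3 mRNA in uterus. Progestin R5020 (0.1 mg/kg) down-regulates it. Read-out is reversal of the R5020 effect, expressed as fold over asoprisnil (5 mg/kg). ED50 derived from the dose response.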

Oryctolagus cuniculus [5] = experiment: Antagonist activity at progesterone receptor in estrogen-primed immature New Zealand White rabbit assessed as inhibition of progesterone-induced endometrial transformation at 1 mg/kg, sc by McPhail assay; format: functional, organism-based; set-up: dose 1 mg/kg
Outline: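 Immature rabbits primed with estrogen, given progesterone 1 mg/kg with test compound at various sc doses. Endometrial transformation scored by McPhail Index.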

Oryctolagus cuniculus [6] = experiment: Agonist activity at progesterone receptor in estrogen-primed immature New Zealand White rabbit assessed as stimulation of progesterone-induced endometrial transformation at 30 mg/kg, sc by McPhail assay; format: functional, organism-based; set-up: dose 30 mg/kg
Outline: (§2)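 Immature rabbits primed with estrogen, dosed sc without progesterone. Endometrial transformation scored by McPhail Index.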

Oryctolagus cuniculus [7] = experiment: Agonist activity at progesterone receptor in sc dosed estrogen-primed immature New Zealand White rabbit assessed as stimulation of progesterone-induced endometrial transformation by McPhail assay; format: functional, organism-based; outline: as §2

pKi (Progesterone receptor [1]) | pKi (Androgen receptor) | pIC50 (Progesterone receptor [2]) | inhibition [3] [%] | inhibition [4] [%] | Activity (Oryctolagus cuniculus [7]) | Structure (SMILES) | ED50 (Rattus norvegicus) [mg/kg] | Activity (Oryctolagus cuniculus [5]) | Activity (Oryctolagus cuniculus [6])
6.33 | 6.68 | 6.15 | 89.7 | 62.9 | – | C[C@@](c1ccc(F)cc1F)(c1c[nH]c2c(NS(C)(=O)=O)cccc12)C1CC1 | – | – | –
– | – | – | – | – | – | COC[C@]1(OC)CC[C@H]2[C@@H]3CCC4=CC(=O)CCC4=C3[C@@H](c3ccc(/C=N/O)cc3)C[C@@]21C [ASOPRISNIL] | 0.31 | Active | Active
– | – | – | – | – | inactive | CC#C[C@]1(O)CC[C@H]2[C@@H]3CCC4=CC(=O)CCC4=C3[C@@H](c3ccc(N(C)C)cc3)C[C@@]21C | – | Active | –
5.91 | 6.17 | 5.69 | 94.5 | 87 | – | C[C@](c1ccc(F)cc1F)(c1c[nH]c2c(NS(C)(=O)=O)cccc12)C1CC1 | – | – | –
